Results from ChEMBL document CHEMBL1143908, “Functionalized chalcones as selective inhibitors of P-glycoprotein and breast cancer resistance protein” (Bioorg Med Chem, 2008).

Legend:
[1] = target: T1, ATP-dependent translocase ABCB1 (Homo sapiens, UniProt P08183); assay: Inhibition of human multidrug resistant gene Pgp expressed in MDCK2 cells assessed as calcein-AM accumulation at 10 uM after 40 mins; assay type: cell-based; parameters: scale not given: the % may be the effect or the level left; details: mdck-ii
[2] = target: T2, Broad substrate specificity ATP-binding cassette transporter ABCG2 (Homo sapiens, UniProt Q9UNQ0); assay: Inhibition of human BCRP mediated mitoxantrone accumulation in mitoxantrone resistant MCF7 cells at 5 uM by flow cytometry; assay type: cell-based; parameters: scale not given: the % may be the effect or the level left; details: mcf7, 5 µM
T2 sequence (Q9UNQ0 whole entry): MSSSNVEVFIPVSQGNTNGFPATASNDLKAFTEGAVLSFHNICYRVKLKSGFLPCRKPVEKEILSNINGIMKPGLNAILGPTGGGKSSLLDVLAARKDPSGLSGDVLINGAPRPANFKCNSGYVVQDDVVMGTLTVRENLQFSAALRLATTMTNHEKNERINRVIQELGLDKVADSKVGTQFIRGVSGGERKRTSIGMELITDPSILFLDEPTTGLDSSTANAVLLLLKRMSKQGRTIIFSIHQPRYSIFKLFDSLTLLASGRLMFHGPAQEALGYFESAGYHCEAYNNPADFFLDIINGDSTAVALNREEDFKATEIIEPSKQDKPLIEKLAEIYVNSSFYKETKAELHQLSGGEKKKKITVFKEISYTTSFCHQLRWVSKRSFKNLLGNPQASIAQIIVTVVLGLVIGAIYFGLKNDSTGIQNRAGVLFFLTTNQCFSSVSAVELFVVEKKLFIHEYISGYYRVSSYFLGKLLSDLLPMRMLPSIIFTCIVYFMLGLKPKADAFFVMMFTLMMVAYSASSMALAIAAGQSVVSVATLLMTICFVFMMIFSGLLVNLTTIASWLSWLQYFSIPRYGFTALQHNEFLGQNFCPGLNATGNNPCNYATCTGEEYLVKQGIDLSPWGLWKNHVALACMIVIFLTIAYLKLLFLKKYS
In short: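 MCF-7/MX cells (selected in 250 nM mitoxantrone) trypsinized and resuspended at ~10^6 cells/ml in serum-free RPMI. Preincubated 15 min at 37 °C with compound (5 uM final) or vehicle (0.5% DMSO), then mitoxantrone 3 uM final added for 30 min. Stopped with ice-cold PBS and washed. Read by flow cytometry (488 nm excitation, 670 nm bandpass) as % area right of a marker set on MCF-7/WT autofluorescence (<5%). n = 4; FTC 10 uM as positive control.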

[3] = target: T1, ATP-dependent translocase ABCB1; assay: Inhibition of human multidrug resistant gene Pgp expressed in MDCK2 cells assessed as calcein-AM accumulation at 1 uM; assay type: cell-based; details: mdck-ii
In short: (§1)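 MDCKII/WT or human MDR1-transfected MDCKII/MDR1 cells (passages 8-17) seeded at 5.0 x 10^4 cells/well and cultured 24 h. Washed, then preincubated 30 min at 37 °C with compound in DMSO-HBSS (≤1% DMSO). Calcein-AM added to 2 uM final, and fluorescence (ex 485/em 535 nm) read every 10 min over 40 min. Accumulation taken at 40 min relative to untreated MDCKII/MDR1, or scaled to the WT-minus-MDR1 fluorescence difference.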

[4] = target: T1, ATP-dependent translocase ABCB1; assay: Inhibition of human wild type gene Pgp expressed in MDCK2 cells assessed as calcein-AM accumulation at 1 uM; assay type: cell-based; details: mdck-ii; in short: as §1
[5] = test system: MCF7; assay: Antiproliferative activity against adriamycin resistant human MCF7 cells after 72 hrs by MTT assay; assay type: functional, cell-based; details: MCF7, 72 h
In short: (§2)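 MCF-7/WT and MCF-7/Adr cells (Adr line kept in medium with 10 uM doxorubicin; RPMI 1640, 10% FBS) exposed to compound for 72 h. MTT then added for 3 h, cells washed with PBS, and formazan dissolved in DMSO. Absorbance read at 590 nm, 3 determinations per concentration, IC50 derived from the concentration-response curve.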

[6] = target: P-gp (ABCB1), wild type (Homo sapiens, UniProt P08183); assay: Inhibition of human wild type Pgp expressed in MDCK2 cells assessed as calcein-AM accumulation at 50 uM after 40 mins; assay type: cell-based, MDCK-II; details: MDCK2 cells expressing human wild type Pgp, probe calcein-AM; in short: as §1
[7] = test system: MCF7; assay: Antiproliferative activity against wild type human MCF7 cells after 72 hrs by MTT assay; assay type: functional, cell-based; details: MCF7, 72 h; in short: as §2
[8] = target: T2, Broad substrate specificity ATP-binding cassette transporter ABCG2; assay: Inhibition of human BCRP mediated mitoxantrone accumulation in mitoxantrone resistant MCF7 cells at 10 uM by flow cytometry; assay type: cell-based; parameters: scale not given: the % may be the effect or the level left; details: mcf7, 10 µM
In short: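 MCF-7/MX cells are maintained in 250 nM mitoxantrone, then trypsinized, washed in ice-cold PBS and resuspended in serum-free RPMI 1640. They are pre-incubated 15 min at 37 °C with compound or vehicle (0.5% v/v DMSO), then exposed to mitoxantrone (3 uM final) for 30 min. Uptake is stopped with ice-cold PBS and cells are washed. Flow cytometry uses 488 nm excitation and a 670 nm filter. The read-out is % area beyond a marker set on MCF-7/WT autofluorescence (<5%).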

[9] = target: T2, Broad substrate specificity ATP-binding cassette transporter ABCG2; assay: Inhibition of human BCRP mediated mitoxantrone accumulation in wild type MCF7 cells at 5 uM by flow cytometry; assay type: cell-based; parameters: scale not given: the % may be the effect or the level left; details: mcf7, 5 µM

T1 sequence (P08183 whole entry): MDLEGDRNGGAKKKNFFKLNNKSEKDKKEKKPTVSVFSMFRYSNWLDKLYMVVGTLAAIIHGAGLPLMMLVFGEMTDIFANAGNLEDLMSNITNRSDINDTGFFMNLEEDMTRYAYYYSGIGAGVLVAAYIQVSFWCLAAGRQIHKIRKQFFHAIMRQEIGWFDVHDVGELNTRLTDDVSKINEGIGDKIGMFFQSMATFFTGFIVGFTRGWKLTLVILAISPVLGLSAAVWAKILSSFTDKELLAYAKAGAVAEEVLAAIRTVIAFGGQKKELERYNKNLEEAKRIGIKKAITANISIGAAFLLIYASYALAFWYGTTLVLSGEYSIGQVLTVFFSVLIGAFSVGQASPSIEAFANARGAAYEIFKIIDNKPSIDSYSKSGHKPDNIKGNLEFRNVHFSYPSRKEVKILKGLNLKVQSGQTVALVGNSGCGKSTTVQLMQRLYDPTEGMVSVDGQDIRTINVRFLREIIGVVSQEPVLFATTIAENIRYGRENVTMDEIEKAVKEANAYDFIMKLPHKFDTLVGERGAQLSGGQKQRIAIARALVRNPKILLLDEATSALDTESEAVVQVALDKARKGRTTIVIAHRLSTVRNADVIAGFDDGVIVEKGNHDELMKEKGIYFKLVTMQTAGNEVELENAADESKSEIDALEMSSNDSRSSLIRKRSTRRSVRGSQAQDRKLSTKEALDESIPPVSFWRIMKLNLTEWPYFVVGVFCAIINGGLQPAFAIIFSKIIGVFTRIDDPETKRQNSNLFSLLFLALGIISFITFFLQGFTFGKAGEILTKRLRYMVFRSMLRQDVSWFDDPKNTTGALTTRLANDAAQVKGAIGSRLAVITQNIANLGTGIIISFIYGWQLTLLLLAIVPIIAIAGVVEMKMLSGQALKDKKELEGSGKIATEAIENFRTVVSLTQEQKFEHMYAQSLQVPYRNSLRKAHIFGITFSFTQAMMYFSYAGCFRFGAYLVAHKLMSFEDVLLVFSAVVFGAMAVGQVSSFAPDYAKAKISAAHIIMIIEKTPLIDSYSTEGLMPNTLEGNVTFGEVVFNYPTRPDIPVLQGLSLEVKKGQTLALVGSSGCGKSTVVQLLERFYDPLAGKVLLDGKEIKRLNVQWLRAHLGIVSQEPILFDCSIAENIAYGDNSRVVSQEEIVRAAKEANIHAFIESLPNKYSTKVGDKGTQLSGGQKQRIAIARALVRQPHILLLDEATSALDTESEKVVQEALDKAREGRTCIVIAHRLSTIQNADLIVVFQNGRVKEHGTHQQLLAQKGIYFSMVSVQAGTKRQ
P-gp (ABCB1), wild type, sequence (P08183 whole entry): as above

| SMILES | Activity [1] [%] | further results |
| --- | --- | --- |
| COc1ccc(/C=C/C(=O)c2ccc(OC)c(OC)c2OC)c(OC)c1 | 174 | – |
| COc1ccc(/C=C/C(=O)c2ccc(OC)cc2OC)c(OC)c1 | 172 | – |
| COc1cc(OC)c(C2CCN(C)CC2)cc1C(=O)/C=C/c1ccncc1 | 117 | – |
| COc1cc(OC)c(C2CCN(C)CC2)cc1C(=O)/C=C/c1cccnc1 | 170 | – |
| COc1cc(OC)c(C2CCN(C)CC2)cc1C(=O)/C=C/c1ccccn1 | 164 | – |
| CCN1CCC(c2cc(C(=O)/C=C/c3ccccc3Cl)c(OC)cc2OC)CC1 | 280 | Activity [3]: Active; inhibition at 40 min, 50 µM [6]: > 100%; Activity [4]: Active; IC50 [7]: 2.6 µM; IC50 [5]: 3.6 µM |
| CCN1CCC(c2cc(C(=O)/C=C/c3ccccc3)c(OC)cc2OC)CC1 | 256 | Activity [3]: Active; Activity [4]: Active; IC50 [7]: 4.8 µM; IC50 [5]: 6.1 µM |
| CCN1CCC(c2cc(C(=O)/C=C/c3ccncc3)c(OC)cc2OC)CC1 | 151 | – |
| COc1ccc(C(=O)/C=C/c2ccc(C(F)(F)F)cc2)c(OC)c1 | 103 | – |
| COc1cc(OC)c(N2CCN(C)CC2)cc1C(=O)/C=C/c1ccccc1 | 176 | – |
| COc1cc(OC)c(N2CCN(C)CC2)cc1C(=O)/C=C/c1ccccc1Cl | 222 | – |
| COc1ccc2c3c([nH]c2c1)[C@H](C=C(C)C)N1C(=O)[C@@H]2CCCN2C(=O)[C@@H]1C3 [FUMITREMORGIN] | – | Activity [8]: 274.5% |
| O=C1c2c(O)ccc(O)c2C(=O)c2c(NCCNCCO)ccc(NCCNCCO)c21 [MITOXANTRONE] | – | Activity [9]: 439.2% |

Continued, in another order:

| Activity [1] [%] | SMILES | further results |
| --- | --- | --- |
| 101 | COc1ccc(C(=O)/C=C/c2ccc(Cl)cc2)c(OC)c1 | Activity [2]: 348.6% |
| 159 | COc1ccc(C(=O)/C=C/c2ccc(N3CCN(C)CC3)cc2)c(OC)c1 | – |
| 216 | COc1ccc(/C=C/C(=O)c2ccc(N3CCNCC3)cc2)c(OC)c1 | Activity [3]: Active; Activity [2]: 188.4%; Activity [4]: Active; IC50 [5]: 21.5 µM |
| 139 | O=C(/C=C/c1ccccc1Cl)c1ccc(N2CCNCC2)cc1 | – |
| 103 | O=C(/C=C/c1ccc(Cl)cc1)c1ccc(N2CCCCC2)cc1 | – |
| 107 | COc1cc(OC)c(N2CCN(C)CC2)cc1C(=O)/C=C/c1ccc(N2CCN(C)CC2)cc1 | – |
| 178 | COc1ccc(C2CCN(C)CC2)cc1C(=O)/C=C/c1ccccc1 | – |
| 247 | CCN1CCC(c2cc(C(=O)/C=C/c3ccc(Cl)cc3)c(OC)cc2OC)CC1 | – |
| 120 | CCN1CCC(c2cc(C(=O)/C=C/c3ccc(N4CCN(C)CC4)cc3)c(OC)cc2OC)CC1 | – |
| 102 | COc1cc(OC)c(C2CCN(C)CC2)cc1C(=O)/C=C/c1ccc(N2CCN(C)CC2)cc1 | – |
| 135 | O=C(/C=C/c1ccc(Cl)cc1)c1ccc(N2CCNCC2)cc1 | – |
| 118 | COc1cc(OC)c(C2CCN(C)CC2)c(O)c1C(=O)/C=C/c1ccc(N2CCN(C)CC2)cc1 | – |
| 178 | COc1ccc(/C=C/C(=O)c2ccc(N3CCCCC3)cc2)c(OC)c1 | – |
| 112 | O=C(/C=C/c1ccccc1)c1ccc(N2CCCCC2)cc1 | – |
